Assays:
[1] = Selectivity index, ratio of IC50 for rat L6 cells to IC50 for amastigote forms of Trypanosoma cruzi Tulahuen C4
[2] = test system: Leishmania donovani; assay: Antileishmanial activity against axenic amastigote forms of Leishmania donovani MHOM/ET/67/L82 assessed as inhibition of growth; assay type: functional, organism-based
In short: (§1)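 Parasite growth assay run in 96-well format per an earlier protocol. Dose–response curves were constructed, and the 50% growth-inhibitory concentration was calculated by linear regression from the sigmoidal dose–inhibition curves.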

[3] = test system: L6; assay: Cytotoxicity against rat L6 cells assessed as cell viability; assay type: cell-based
[4] = Selectivity index, ratio of IC50 for rat L6 cells to IC50 for bloodstream trypomastigote forms of Trypanosoma brucei rhodesiense STIB 900
[5] = Selectivity index, ratio of IC50 for rat L6 cells to IC50 for amastigote forms of Leishmania donovani MHOM/ET/67/L82
[6] = test system: Trypanosoma cruzi; assay: Antichagasic activity against amastigote forms of Trypanosoma cruzi Tulahuen C4 assessed as inhibition of growth; assay type: functional, organism-based; in short: as §1
[7] = test system: Trypanosoma brucei rhodesiense; assay: Antitrypanosomal activity against bloodstream trypomastigote forms of Trypanosoma brucei rhodesiense STIB 900 assessed as inhibition of growth; assay type: functional, organism-based; in short: as §1
[8] = test system: Trypanosoma brucei brucei; assay: Antimicrobial activity against bloodstream forms of Trypanosoma brucei brucei assessed as reduction in cell viability after 3 days by alamar blue assay; assay type: functional, organism-based; details: 72 h
[9] = test system: Trypanosoma cruzi; assay: Activity of histidine tagged recombinant Trypanosoma cruzi type 1 nitroreductase assessed as NADH oxidation at 100 uM by spectrophotometry method
In short: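 Purified recombinant T. cruzi type I nitroreductase, prepared and assayed per earlier work. Specific activity expressed as NADH oxidized per min per mg protein.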

[10] = test system: Trypanosoma brucei brucei; assay: Activity of histidine tagged recombinant Trypanosoma brucei brucei type 1 nitroreductase assessed as NADH oxidation at 100 uM by spectrophotometry method
In short: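 Purified recombinant his-tagged T. b. brucei type I nitroreductase. Each nitrotriazole substrate at 100 µM with NADH at 100 µM. NADH oxidation followed spectrophotometrically at 340 nm. Specific activity expressed as nmol NADH oxidized per min per mg enzyme.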

[11] = test system: Mus musculus; assay: Toxicity in Balb/c mouse infected with firefly luciferase expressing trypamastigote forms of transgenic Trypanosoma cruzi Y at 15 mg/kg/day, ip dosed for 10 days; assay type: organism-based; details: in vivo, 240 h
[12] = test system: Trypanosoma brucei brucei; assay: Antimicrobial activity against bloodstream forms of Trypanosoma brucei brucei overexpressing type I nitroreductase assessed as reduction in cell viability after 3 days by alamar blue assay in presence of tetracycline; assay type: functional, organism-based; details: 72 h
[13] = test system: Trypanosoma brucei brucei; assay: Ratio of IC50 for bloodstream forms of Trypanosoma brucei brucei overexpressing type I nitroreductase in absence of tetracycline to IC50 for bloodstream forms of Trypanosoma brucei brucei overexpressing type I nitroreductase in presence of tetracycline; assay type: functional
[14] = test system: Trypanosoma brucei brucei; assay: Antimicrobial activity against bloodstream forms of Trypanosoma brucei brucei overexpressing type I nitroreductase assessed as reduction in cell viability after 3 days by alamar blue assay in absence of tetracycline; assay type: functional, organism-based; details: 72 h
[15] = test system: Trypanosoma cruzi; assay: Antichagasic activity against firefly luciferase expressing trypamastigote forms of transgenic Trypanosoma cruzi Y infected in Balb/c mouse assessed as reduction in parasite level at 15 mg/kg/day, ip dosed for 10 days by luciferase reporter gene assay; assay type: functional; details: 240 h
In short: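 Balb/c mice were infected with luciferase-expressing T. cruzi Y trypomastigotes and imaged at baseline after i.p. D-luciferin 150 mg/kg in PBS. Ratio = post-treatment / pre-treatment luciferase signal per animal; group mean ± SD.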

[16] = biological target: Cytochrome P450 2C9 (Homo sapiens, UniProt P11712); assay: Inhibition of CYP2C9 in human Liver microsomes after 5 mins by LC-MS/MS method
Sequence of Cytochrome P450 2C9 (P11712 whole entry): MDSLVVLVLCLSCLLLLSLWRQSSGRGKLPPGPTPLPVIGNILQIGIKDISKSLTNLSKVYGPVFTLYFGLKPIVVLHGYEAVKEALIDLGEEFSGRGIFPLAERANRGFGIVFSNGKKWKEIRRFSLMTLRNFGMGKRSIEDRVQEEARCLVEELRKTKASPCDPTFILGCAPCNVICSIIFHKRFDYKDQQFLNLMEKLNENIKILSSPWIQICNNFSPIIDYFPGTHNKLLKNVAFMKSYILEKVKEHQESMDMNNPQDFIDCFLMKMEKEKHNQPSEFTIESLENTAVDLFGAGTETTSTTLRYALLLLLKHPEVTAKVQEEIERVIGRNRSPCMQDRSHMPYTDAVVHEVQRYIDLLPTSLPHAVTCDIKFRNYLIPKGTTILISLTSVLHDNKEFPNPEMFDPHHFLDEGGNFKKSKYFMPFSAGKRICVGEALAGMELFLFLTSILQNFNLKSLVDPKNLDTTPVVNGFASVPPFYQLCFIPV

[17] = biological target: Cytochrome P450 3A4 (Homo sapiens, UniProt P08684); assay: Inhibition of CYP3A4 in human Liver microsomes after 5 mins by LC-MS/MS method
Sequence of Cytochrome P450 3A4 (P08684 whole entry): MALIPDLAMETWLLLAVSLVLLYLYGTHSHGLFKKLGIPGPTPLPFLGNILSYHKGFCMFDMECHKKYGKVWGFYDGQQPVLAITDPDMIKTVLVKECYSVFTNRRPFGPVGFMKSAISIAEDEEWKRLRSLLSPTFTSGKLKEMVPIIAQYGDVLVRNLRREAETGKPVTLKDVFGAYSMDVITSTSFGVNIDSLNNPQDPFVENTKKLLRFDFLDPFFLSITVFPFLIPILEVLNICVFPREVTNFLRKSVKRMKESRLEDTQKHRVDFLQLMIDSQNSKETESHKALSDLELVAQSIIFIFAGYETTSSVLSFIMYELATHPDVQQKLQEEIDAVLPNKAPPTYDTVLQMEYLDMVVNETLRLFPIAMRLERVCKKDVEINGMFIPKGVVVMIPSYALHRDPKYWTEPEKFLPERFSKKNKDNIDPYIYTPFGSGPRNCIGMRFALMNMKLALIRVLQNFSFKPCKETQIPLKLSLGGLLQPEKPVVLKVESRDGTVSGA

[18] = biological target: Cytochrome P450 2C19 (Homo sapiens, UniProt P33261); assay: Inhibition of CYP2C19 in human Liver microsomes after 35 mins by LC-MS/MS method
Sequence of Cytochrome P450 2C19 (P33261 whole entry): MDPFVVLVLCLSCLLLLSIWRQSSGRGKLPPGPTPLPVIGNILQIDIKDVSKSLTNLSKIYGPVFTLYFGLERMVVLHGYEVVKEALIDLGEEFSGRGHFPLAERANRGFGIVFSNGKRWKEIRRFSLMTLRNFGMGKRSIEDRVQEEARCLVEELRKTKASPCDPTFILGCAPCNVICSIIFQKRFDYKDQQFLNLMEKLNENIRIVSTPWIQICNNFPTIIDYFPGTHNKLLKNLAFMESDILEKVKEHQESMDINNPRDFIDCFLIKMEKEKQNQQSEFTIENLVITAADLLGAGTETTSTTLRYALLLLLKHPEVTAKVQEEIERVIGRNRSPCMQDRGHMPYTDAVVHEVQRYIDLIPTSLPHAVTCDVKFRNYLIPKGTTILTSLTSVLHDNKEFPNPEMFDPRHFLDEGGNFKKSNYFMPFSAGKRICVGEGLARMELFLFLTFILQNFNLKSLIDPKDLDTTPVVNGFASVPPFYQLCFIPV

[19] = biological target: Cytochrome P450 2D6 (Homo sapiens, UniProt P10635); assay: Inhibition of CYP2D6 in human Liver microsomes after 5 mins by LC-MS/MS method
Sequence of Cytochrome P450 2D6 (P10635 whole entry): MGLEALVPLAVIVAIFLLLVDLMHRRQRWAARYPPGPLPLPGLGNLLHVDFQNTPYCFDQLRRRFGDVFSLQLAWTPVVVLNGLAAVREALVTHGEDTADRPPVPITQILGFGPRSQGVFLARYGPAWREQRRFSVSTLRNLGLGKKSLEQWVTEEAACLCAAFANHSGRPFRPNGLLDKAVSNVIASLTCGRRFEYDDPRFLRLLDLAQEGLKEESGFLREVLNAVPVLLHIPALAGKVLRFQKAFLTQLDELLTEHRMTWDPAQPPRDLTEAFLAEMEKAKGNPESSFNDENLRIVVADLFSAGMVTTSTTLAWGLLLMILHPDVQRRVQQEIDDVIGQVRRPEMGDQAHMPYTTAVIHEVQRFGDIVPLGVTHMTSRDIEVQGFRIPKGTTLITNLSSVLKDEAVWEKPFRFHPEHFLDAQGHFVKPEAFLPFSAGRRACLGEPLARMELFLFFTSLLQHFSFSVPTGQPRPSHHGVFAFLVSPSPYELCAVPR

[20] = Efflux ratio of permeability from basolateral to apical side over apical to basolateral side in human Caco2 cells after 2 hrs by LC-MS/MS method; details: Caco-2
[21] = biological target: T1, Cytochrome P450 2C8 (Homo sapiens, UniProt P10632); assay: Inhibition of CYP2C8 in human Liver microsomes after 5 mins by LC-MS/MS method
T1 sequence (P10632 whole entry): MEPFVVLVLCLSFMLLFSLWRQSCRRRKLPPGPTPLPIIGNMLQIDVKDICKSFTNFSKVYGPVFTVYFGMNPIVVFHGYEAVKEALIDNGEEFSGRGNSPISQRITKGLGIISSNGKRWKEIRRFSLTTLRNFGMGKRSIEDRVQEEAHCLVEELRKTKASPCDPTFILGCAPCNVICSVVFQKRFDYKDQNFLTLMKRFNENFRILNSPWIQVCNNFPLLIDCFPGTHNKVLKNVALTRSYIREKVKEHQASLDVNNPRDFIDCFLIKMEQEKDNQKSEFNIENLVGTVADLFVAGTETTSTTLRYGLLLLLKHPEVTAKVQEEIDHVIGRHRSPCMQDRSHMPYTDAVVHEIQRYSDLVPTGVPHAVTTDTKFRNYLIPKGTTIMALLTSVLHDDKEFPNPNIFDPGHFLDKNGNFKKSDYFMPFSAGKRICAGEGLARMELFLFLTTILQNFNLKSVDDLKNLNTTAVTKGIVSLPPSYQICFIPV

[22] = Half life in human liver S9 microsomes in absence of NADPH by LC-MS/MS method
[23] = Half life in human liver S9 microsomes in presence of NADPH by LC-MS/MS method

Row | Compound | IC50 [6] [µM] | IC50 [7] [µM] | selectivity ratio ([1]; L6 cells) | IC50 [2] [µM] | IC50 [3] [µM] | selectivity ratio ([4]; L6 cells) | selectivity ratio ([5]; L6 cells) | IC50 [8] [µM] | Activity [9] [nmol/min/mg] | Activity [10] [nmol/min/mg] | further results
1 | O=C(Cn1cnc([N+](=O)[O-])n1)N1CCN(c2ccc(Cl)c(Cl)c2)CC1 | 0.169 | 4.48 | 641 | 1.22 | 108 | 24 | 89 | 4.73 | 753 | 2320 | Activity [11]: Non-toxic; IC50 [12]: 0.65 µM; Ratio IC50 [13]: 12.3; IC50 [14]: 7.97 µM; inhibition in vivo at 15 mg/kg/day [15]: 77%
2 | O=C(Cn1cnc([N+](=O)[O-])n1)N1CCN(c2ccc(C(F)(F)F)cc2)CC1 | 0.596 | 4.22 | 340 | 1.88 | 202 | 48 | 108 | 17.5 | 707 | 2190 | IC50 [12]: 0.85 µM; Ratio IC50 [13]: 16; IC50 [14]: 13.6 µM
3 | O=C(Cn1cnc([N+](=O)[O-])n1)N1CCN(Cc2ccc(Cl)c(Cl)c2)CC1 | 0.298 | 0.231 | – | 8.13 | 59.9 | – | – | 3.59 | 745 | 3730 | selectivity ratio ([1]; l6): 201; IC50 [16]: > 20 µM; IC50 [17]: > 20 µM; IC50 [18]: > 20 µM; IC50 [19]: > 20 µM; selectivity ratio ([4]; l6): 260; IC50 [12]: 0.58 µM; Ratio IC50 [13]: 7.2; selectivity ratio ([5]; l6): 7.36; efflux ratio at 2 h [20]: 0.91; IC50 [14]: 4.13 µM; IC50 [21]: > 20 µM
4 | O=C(Cn1cnc([N+](=O)[O-])n1)N1CCN(c2ncccn2)CC1 | 10 | 33.4 | 15 | 22.9 | 150 | 4.5 | 6.52 | > 30 | 743 | 2060 | –
5 | O=C(Cn1cnc([N+](=O)[O-])n1)N1CCN(Cc2ccc(C(F)(F)F)cc2)CC1 | 0.862 | 1.39 | – | 9.7 | 111 | – | – | 26 | 701 | 3800 | half-life [22]: > 3 h; IC50 [12]: 1.78 µM; IC50 [14]: > 30 µM; half-life [23]: > 3 h
6 | O=C(Cn1cnc([N+](=O)[O-])n1)N1CCN(C(c2ccccc2)c2ccc(Cl)cc2)CC1 (centres undefined) | 0.073 | 3.41 | 302 | 1.45 | 21.9 | 6.43 | 14.6 | 2.75 | 672 | 3910 | IC50 [12]: 1.04 µM; Ratio IC50 [13]: 3.7; IC50 [14]: 3.86 µM
7 | O=C(Cn1ccnc1[N+](=O)[O-])NCc1ccccc1 [BENZNIDAZOLE] | – | – | – | – | – | – | – | – | 680 | 1540 | inhibition in vivo at 15 mg/kg/day [15]: 99%
8 | O=C(Cn1ccnc1[N+](=O)[O-])N1CCN(c2ncccn2)CC1 | 142 | 157 | 1.97 | 133 | 280 | 1.79 | 2.11 | – | – | – | –
9 | O=C(Cn1cnc([N+](=O)[O-])n1)N1CCN(C(=O)C2CC2)CC1 | 148 | 85.2 | 1.05 | 30.6 | 156 | 1.83 | 5.12 | – | – | – | –
10 | O=C(Cn1cnc([N+](=O)[O-])n1)N1CCN(c2ccccn2)CC1 | 4.64 | 19.3 | 37.3 | 18.5 | 173 | 8.98 | 9.35 | – | – | – | –

Now from value to compound, other results behind:

Row | IC50 [6] [µM] | IC50 [7] [µM] | Compound | selectivity ratio ([1]; L6 cells) | IC50 [2] [µM] | IC50 [3] [µM] | selectivity ratio ([4]; L6 cells) | selectivity ratio ([5]; L6 cells) | IC50 [8] [µM] | Activity [9] [nmol/min/mg] | Activity [10] [nmol/min/mg] | further results
11 | 29.8 | 26.3 | Cc1ccc(N2CCN(CC(=O)N3CCN(c4ccc(C)cc4)CC3)CC2)cc1 | 7 | 24.2 | 213 | 8.1 | 9 | – | – | – | –
12 | 1.33 | 9.91 | Cc1ccc(N2CCN(C(=O)Cn3cnc([N+](=O)[O-])n3)CC2)cc1 | 112 | 10.8 | 148 | 15 | 14 | > 30 | 787 | 2190 | –
13 | 25.7 | 12.8 | N#Cc1ccccc1N1CCN(CC(=O)N2CCN(c3ccccc3C#N)CC2)CC1 | 5 | 24.3 | 127 | 9.9 | 4 | – | – | – | –
14 | 1.12 | 74.3 | O=C(Cn1cnc([N+](=O)[O-])n1)N1CCN(c2ccc(Cl)cc2)CC1 | > 254 | 9.39 | > 285 | > 4 | > 30 | > 30 | 761 | 2180 | –
15 | 2.71 | 24.6 | O=C(CN1CCN(c2ccc(C(F)(F)F)cc2)CC1)N1CCN(c2ccc(C(F)(F)F)cc2)CC1 | 12 | 5.03 | 31.7 | 1.2 | 6 | – | – | – | –
16 | 2.42 | 16.4 | COc1ccc(N2CCN(C(=O)Cn3cnc([N+](=O)[O-])n3)CC2)cc1 | 54.7 | 18.5 | 133 | 8.1 | 7.18 | – | – | – | –
17 | 6.06 | 12.6 | O=C(CN1CCN(c2ccc(Cl)cc2)CC1)N1CCN(c2ccc(Cl)cc2)CC1 | 19 | 18 | 116 | 9 | 6 | – | – | – | –
18 | 2.85 | 11.3 | N#Cc1ccccc1N1CCN(C(=O)Cn2cnc([N+](=O)[O-])n2)CC1 | 75 | 14.6 | 213 | 19 | 15 | – | – | – | –
19 | 1.81 | 26 | O=C(CN1CCN(c2ccc(Cl)c(Cl)c2)CC1)N1CCN(c2ccc(Cl)c(Cl)c2)CC1 | 11 | 6.27 | 20.2 | < 1 | 3 | – | – | – | –

From ChEMBL document CHEMBL3632593, “3-Nitrotriazole-based piperazides as potent antitrypanosomal agents” (Eur J Med Chem, 2015)
